A selection: hits, their analogues and other compounds. The true share with any hit is near 1.8%.
ABHD4 inh: inhibitors of mouse ABHD4; AID 720543; inhibition, % at 8.92 µM; purified mABHD4, FP-Rh probe fluorescence polarization; 0.54% of 370,000 active; Q8VD66;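 active means inhibition exceeding the mean over every tested compound plus 3 SD, cut at about 30% in these data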;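 further: 0% = plate median of compound wells and 100% = S159A mutant with DMSO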
Target sequence (Q8VD66 whole entry, looked up): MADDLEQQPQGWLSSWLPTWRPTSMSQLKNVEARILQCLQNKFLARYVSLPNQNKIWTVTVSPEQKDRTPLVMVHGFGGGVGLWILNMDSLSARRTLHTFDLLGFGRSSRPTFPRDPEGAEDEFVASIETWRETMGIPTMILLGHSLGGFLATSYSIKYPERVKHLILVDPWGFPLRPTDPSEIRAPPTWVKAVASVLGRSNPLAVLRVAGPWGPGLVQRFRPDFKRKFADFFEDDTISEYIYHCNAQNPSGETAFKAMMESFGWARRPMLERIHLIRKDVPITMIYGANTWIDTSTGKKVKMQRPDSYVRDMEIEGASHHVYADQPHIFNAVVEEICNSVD
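system = mouse ABHD4 enzyme, wild type | medium = HEPES pH 7.0, NaCl, Pluronic buffer | also added = FP-Rh probe | incubation = Enzyme–compound pre-incubation 45 min, then probe 60 min, both 25 °C | technique = fluorescence polarization, excitation 525 nm, emission 598 nm, BODIPY TMR filters | controls = S159A mutant high control, sample median low control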
Tn7 DDE FP: DD(E)-Tn7 binding inhibition, primary FP screen | FP displacement of FITC-Tn7 peptide from fibrin DD(E); 0% = median of compound wells per plate | inhibition, % at 8.3 µM | 0.13% of 370,000 active | P02675;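 active means inhibition above the mean of compounds falling within the control limits plus 3 SD of them, cut at about 14% in these data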;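 further: 0% = plate median of compound wells and 100% = 10 µM Aha-Tn7 peptide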
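assay system = human clot-derived fibrin DD(E) complex | quantity = Fibrin-DD(E) at 2 µM final | timing = 10 min preincubation, 3 h with tracer, room temperature | signal = fluorescence polarization | measure = percent inhibition | benchmarks = high control wells with 10 µM unlabelled Aha-Tn7 peptide (full inhibition) | replicates = singlicate testing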
Tn6 DDE FP: inhibitors of Tn6 peptide binding to human fibrin DD(E). inhibition, % at 8.3 µM. 0.21% of 370,000 active. Fibrin DD(E) TRITC-Tn6 fluorescence polarization displacement. AID 720509. P02675;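 active means inhibition above a per-campaign cutoff: mean of compounds within control limits plus 3 SD, cut at about 15% in these data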;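 further: 0% = median of all compound wells on the plate and 100% = blocking peptide control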
HTRA1 inh: HTRA1 (human) protease inhibition; recombinant HTRA1, FP-rhodamine activity-based probe, fluorescence polarization; inhibition, % at 5.96 µM; 0.5% of 340,000 active; in the data active means inhibition above about 36%;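 further: 0% = enzyme with DMSO and 100% = wells lacking enzyme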
SIAE primary: human SIAE inhibition, primary screen | SIAE FP-Rh probe binding, fluorescence polarization | inhibition, % at 9.66 µM | AID 1053197 | 0.69% of 370,000 active;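 active means inhibition above a cutoff: mean of compounds within the control limits plus 3 SD of those, cut at about 17% in these data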;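 further: 0% = plate median of compound wells and 100% = probe without SIAE protein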
TCR-CD3 inh: inhibitors of human TCR-CD3 interaction; inhibition, % at 9.4 µM; AID 651800; 0.37% of 360,000 active; TAMRA-labeled TCR probe fluorescence, biochemical;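 further: recombinant mutant TCR 2C K166C tagged with TAMRA read by polarization; 0% = receptor in buffer alone and 100% = receptor with positive control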
HTRA1 conf: confirmation of human HTRA1 inhibitors. recombinant HTRA1, FP-rhodamine activity-based probe, fluorescence polarization. shares compounds with HTRA1 inh. inhibition, % at 5.96 µM. 66% of 1,600 active;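 active means mean inhibition over three repeats above a set limit taken from the earlier primary screen, cut at about 37% in these data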;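 further: 0% = HTRA1 with DMSO and 100% = wells lacking HTRA1; inhibitors block probe binding so polarization drops and inhibition rises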
BSA probe FL: interferes with TAMRA-BSA probe, flagging TCR-CD3 hits; shares compounds with TCR-CD3 inh; TAMRA-labeled BSA probe fluorescence counterscreen; inhibition, % at 9.4 µM; 10% of 1,200 active; in the data active means inhibition above about 23%;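 further: 0% = buffer low control and 100% = reference high control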
TCR-CD3 inh conf: confirmation of human TCR-CD3 interaction inhibitors; 48% of 1,200 active; AID 652036; inhibition, % at 9.4 µM; TAMRA-labeled TCR probe fluorescence binding assay; shares compounds with TCR-CD3 inh
mABHD4 conf: ABHD4 (mouse) inhibition, FP confirmation | inhibition, % at 8.92 µM | 55% of 1,800 active | shares compounds with ABHD4 inh | purified mABHD4, FP-Rh probe fluorescence polarization;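 active means mean inhibition across replicates above the hit cutoff set in the primary screen, cut at about 30% in these data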;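 further: 0% = wild-type ABHD4 with DMSO and 100% = catalytically dead S159A mutant with DMSO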
* = called active by the depositor; / = no result given; ! = not confirmed by another sample. Unless noted, no stated cut-off is given here; in the data, active means inhibition above about 19%; inactive means the rest.

SMILES	ABHD4 inh	Tn7 DDE FP	Tn6 DDE FP	HTRA1 inh	SIAE primary	TCR-CD3 inh	HTRA1 conf	mABHD4 conf	others
O=[N+]([O-])c1ccc(Cl)c2c1C1C=CCC1C(c1ccccn1)N2 (stereo not drawn)	43*	-11	-8	60*	12	3	43*	74*
NC(=S)NNc1cccc2cccnc12	32*	-5	-13	46*	6	19*	27	52*	BSA probe FL=-5;TCR-CD3 inh conf=3
COc1ccc(C(C)=NNC(=O)c2cccc(S(=O)(=O)N3CCCC3)c2)cc1	6	1	5	-3	2	4	/	/
O=C1C(NS(=O)(=O)c2cccs2)=C(N2CCN(c3cccc(Cl)c3)CC2)C(=O)c2ccccc21	55*	0	6	58*	7	-5	75*	56*
Cc1ccc(NC(=O)[C@@H]2CC(=O)O[C@@H]2c2ccccc2)cc1C	6	2	6	/	15	/	/	/
Cc1[nH]c2ccccc2c1/C=N/Nc1ccccc1[N+](=O)[O-]	59*	-1	1	68*	16	-4	74*	73*
O=C(O)c1ccccc1NS(=O)(=O)c1ccc(N/N=C/c2cccc(O)c2O)c([N+](=O)[O-])c1	86*	-5	-14	74*	0	25*	78*	77*	BSA probe FL=-19;TCR-CD3 inh conf=24*
CCCCNc1c(-c2ccc(OC)c(SC(C)CC)c2)nc2ccc(Cl)cn12 (stereo not drawn)	8	-7	4	1	-3	-2	/	/
Cc1ccc(S(=O)(=O)N2CCCC2C(c2ccccc2O)c2cn(C)c3ccccc23)cc1 (stereo not drawn)	-2	4	-3	/	-7	/	/	/
O=CN1CCN(C(C(=O)NC2CCCCC2)c2cc3c(cc2[N+](=O)[O-])OCO3)CC1 (stereo not drawn)	4	1	6	6	2	2	/	/
Cc1cc(C(=O)NNC(=O)c2ccc(S(=O)(=O)N(C)C)cc2)c(C)o1	5	2	3	2	-10	7	/	/
CC(C)(C)c1ccc(-c2cn(C[C@H](Cc3ccccc3)n3c(=O)c4ccccc4n3Cc3ccno3)nn2)cc1	-3	-1	-4	/	-8	/	/	/
C[C@@H](NC(=O)/C(C#N)=C/c1ccc(O)c(O)c1)c1ccccc1	54*	6	5	68*	11	3	91*	28
O=C(O)c1cc(S(=O)(=O)Nc2ccccc2C(=O)O)ccc1O	6	3	8	-1	14	-2	/	/
O=C1c2c(O)ccc(O)c2C(=O)c2c(NCCNCCO)ccc(NCCNCCO)c21	33*!	4	-4	72*	11	-7	59*	37*
Cc1ccc2c(c1)C1CS(=O)(=O)N(C3CCCC3)C(=O)N1C2 (stereo not drawn)	5	-2	1	/	-4	/	/	/
C=CCn1c(SCC(=O)c2ccc(O)c(O)c2)nnc1-c1ccc(C)cc1	34*	-5	-5	60*	11	-1	66*	23
CC1=C(c2ccccc2)[N+](=O)C2(CCCC2)N1[O-]	-2	4	9	-1	7	-2	/	/
Oc1ccc(Cl)c2cccnc12	9	4	2	64*	4	30*	76*	/	BSA probe FL=-3;TCR-CD3 inh conf=1
O=C1c2ccccc2C(=O)c2c(/C=C/N3CCCCC3)ccnc21	46*	-3	8	61*	11	7	64*	36*
Cc1ccc(N2NC(=O)/C(=C\c3cc4c(cc3[N+](=O)[O-])OCO4)C2=O)cc1C	47*	-7	0	63*	17	-1	37*	47*

Source: PubChem
